Screens from PubChem.
In the library only some 1.5% were active in any assay of this set; here they are far more common.
APJ antagonist – antagonists of human apelin receptor APJ, primary screen, CHO-K1 cells, beta-arrestin complementation, luminescence | 0.32% of 330,000 active | P35414 | AID 2521, 2010 | inhibition, % at 20 µM;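 active means inhibition above about 40% at 20 µM, limit read from the data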;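 further: cells challenged with 10 nM apelin-13 agonist together with compound; plate controls were apelin-13 plus DMSO wells for no effect and DMSO wells lacking apelin-13 for full effect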
APJ agonist – agonists of human apelin receptor APJ, primary screen, CHO-K1 cells, PathHunter beta-arrestin, luminescence. activation, % at 20 µM. P35414. 0.11% of 330,000 active. 0% DMSO wells, 100% apelin. AID 2520, 2010;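 active means activation more than six SD over the plate average, tested at 20 µM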;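 further: 0% = DMSO alone and 100% = apelin-13 at 10 nM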
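Material: CHO-K1 APJ beta-arrestin complementation cell line; Input: cell density 1000 per well; Incubation: compound stimulation 90 min at 25 °C, detection 60 min; Signal: luminescence from split beta-galactosidase complementation, Galacton Star/Emerald II substrate; Controls: DMSO-only wells as negative, 10 nM Apelin-13 as positive control.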
CXCR6 block – CXCR6 receptor inhibitors, primary screen, cell-based, beta-arrestin, luminescence, CHO-K1 PathHunter, 1536-well. C-X-C chemokine receptor type 6 (Homo sapiens), O00574. inhibition, % at 20 µM. 0.36% of 360,000 active. AID 602244, 2012; in the data active means inhibition above about 34%, passing the limit was not always enough;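 further: antagonist mode with CXCL16 agonist at 10 nM final; 0% = 10 nM CXCL16 with DMSO and 100% = unstimulated wells without agonist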
CCR6 antagonist – CCR6 receptor antagonists, primary screen, cell-based, CHO-K1, luminescence, beta-arrestin, uHTS | C-C chemokine receptor type 6 (Homo sapiens), P51684 | CHO-K1 CCR6 PathHunter beta-arrestin, CCL20-stimulated | inhibition, % at 20 µM | 0.49% of 340,000 active | AID 493098, 2011;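 active means compounds whose inhibition of the agonist-driven luminescence signal at 20 µM reaches about 50%, limit read from the data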;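 further: cells stimulated with CCL20 at 14 nM final; plate controls were DMSO with CCL20 for no effect and DMSO without agonist for full effect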
Target sequence (P51684 whole entry, looked up): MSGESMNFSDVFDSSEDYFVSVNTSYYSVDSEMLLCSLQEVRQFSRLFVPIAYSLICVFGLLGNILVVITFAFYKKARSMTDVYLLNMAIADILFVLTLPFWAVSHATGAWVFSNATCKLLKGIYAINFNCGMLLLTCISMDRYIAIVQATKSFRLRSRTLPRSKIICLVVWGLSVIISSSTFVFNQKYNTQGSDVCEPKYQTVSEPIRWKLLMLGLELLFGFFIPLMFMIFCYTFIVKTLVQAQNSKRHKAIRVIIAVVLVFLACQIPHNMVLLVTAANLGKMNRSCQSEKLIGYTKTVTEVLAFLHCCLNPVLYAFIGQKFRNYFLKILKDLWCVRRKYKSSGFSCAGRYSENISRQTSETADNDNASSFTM
EBI2 antag – EBI2 receptor antagonists, beta-arrestin recruitment, primary screen, cell-based, luminescence, 7a,25-OHC stimulation, uHTS; 7a,25-OHC stimulated; inhibition, % at 5 µM; 0.81% of 360,000 active; AID 651636, 2012; in the data active means inhibition above about 38%;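 further: enzyme fragment complementation signal reports receptor beta-arrestin coupling in cells; 0% = agonist plus DMSO wells and 100% = wells without agonist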
APJ antag conf – APJ antagonists blocking beta-arrestin recruitment, confirmation, cell-based, luminescence, single concentration, uHTS hits. 66% of 950 active. antagonist mode. shares compounds with APJ antagonist. inhibition, % at 20 µM; in the data active means inhibition above about 50%
* = called active by the depositor; / = no result given.

SMILES	APJ antagonist	APJ agonist	CXCR6 block	CCR6 antagonist	EBI2 antag	APJ antag conf
CN(C)c1ccc(/C=C2\C(=N)N3C(=NC2=O)Sc2cc(S(C)(=O)=O)ccc23)cc1	53*	11	/	/	/	49
COc1cc2cc(C(c3nnnn3C3CCCC3)N3CCCCC3)c(=O)[nH]c2cc1OC (stereo unspecified)	-8	-3	5	9	5	/
Cc1ccc(C(=O)CNc2cc(C)ccc2C)cc1	43*	-16	32	73*	21	118*
CC(CC(=O)N1CCN(S(=O)(=O)c2ccc([N+](=O)[O-])cc2)CC1)c1ccccc1 (stereo unspecified)	-86	1	-16	5	-7	/
Cc1cc(C)c(C#N)c(SCC(O)CS(=O)(=O)Cc2ccccc2)n1 (stereo unspecified)	2	0	-4	-6	5	/
CCN(CC)c1nc(C)c(C(=S)Nc2cc([N+](=O)[O-])ccc2Cl)s1	40*	-11	42*	57*	16	100*
O=C(COc1ccccc1)OCC(=O)c1ccc(S(=O)(=O)N2CCCCC2)cc1	85*	-7	42*	68*	14	116*
Clc1ccc(-c2nn3c(-c4ccccc4)nnc3s2)cc1	43*	-2	-2	10	8	16
Cc1c(NC(=O)CCCCCN2C(=O)c3ccccc3C2=O)c(=O)n(-c2ccccc2)n1C	-19	1	5	-16	-3	/
N#C/C(=C\c1ccc(O)c(O)c1)C(=O)c1ccc(O)c(O)c1	43*	-7	27	54*	3	57*
Cc1ccc(S(=O)(=O)NCC(=O)NNC(=O)c2ccccc2Cl)cc1C	2	-2	-5	-8	-10	/
Cc1ccc(SCCNC(=O)c2ccc(C)c(S(=O)(=O)Nc3cccc(C)c3)c2)cc1	-14	-1	14	17	42	/
CCCOc1ccc(C(=O)NNC(=S)NC(=O)CC)cc1	54*	-9	48*	78*	-2	94*
COc1ccc2nc(NC(=S)N(C)C)sc2c1	51*	-9	35	45	-1	44
COc1cc(/C=C2/SC(=S)N(C)C2=O)ccc1OC(=O)c1ccco1	46*	-5	28	49	0	48
Nc1nc2ccc(Cl)cc2cc1C(=O)NCCCN1CCOCC1	/	/	/	/	-10	/
O=[N+]([O-])c1cccc(/C=N/n2c(COc3ccccc3)n[nH]c2=S)c1	11	-3	2	22	17	/
COc1ccccc1C(=O)NC(=O)COC(=O)c1ccc(Br)o1	29	1	-1	10	-5	/
COc1c(Br)cc(Br)cc1C(=O)Nc1ccccc1N1CCCC1	9	-2	11	15	8	/
CC(C)(C)c1cc(CCC(=O)NNC(=S)NC(=O)c2ccccc2)cc(C(C)(C)C)c1O	51*	-9	58*	58*	34	135*
CC1=NN(c2ccc(C(=O)OC(C)C)cc2)C(=O)/C1=C\C=C\c1ccco1	57*	-2	13	-8	3	51*
CC(C)NC(=S)N/N=C1\CCCCC1C1CCCCC1 (stereo unspecified)	43*	-7	28	85*	-10	85*
COc1cc(C(=O)NC(=S)Nc2ccc([N+](=O)[O-])cc2C)cc(OC)c1OC	43*	-5	20	44	-4	65*
O=C(COc1ccc(Cl)cc1Br)N1CCN(S(=O)(=O)c2ccccc2)CC1	2	-1	-6	18	29	/
COc1ccc2c(c1)c1nc3n(c(=O)c1n2CC(=O)Nc1cc(C)[nH]n1)CCS3	0	4	/	/	/	/
SMILES	APJ antagonist	APJ agonist	CXCR6 block	CCR6 antagonist	EBI2 antag	APJ antag conf
O=C1N/C(=N\S(=O)(=O)Cc2ccccc2)S/C1=C/c1cc([N+](=O)[O-])ccc1O	41*	-4	13	31	10	55*
CC(CCc1ccccn1)(CCc1ccccn1)C(=O)c1ccccc1	/	/	-3	14	0	/
CSc1ccc(C(=O)C2CCCN(C(=O)c3ccsc3)C2)cc1 (stereo unspecified)	-13	-2	-2	12	-14	/
Cn1c(=O)c(C(=S)NC(=O)C2CC2)c(N)n(Cc2ccccc2)c1=O	42*	-13	/	/	/	72*
Cc1ccc(S(=O)(=O)N(C)CCCC(=O)N2CCCCC2)cc1	12	0	-1	10	3	/
COc1ccc(NC(=S)NNc2ccc(S(=O)(=O)Nc3ccccc3C(=O)O)cc2[N+](=O)[O-])cc1	56*	-11	43*	68*	21	100*
COc1ccc(NC(=O)C(Cl)=C(Cl)Cl)cn1	9	1	-4	-16	14	/
CCOC(=O)C(C(=O)OCC)c1cc(Br)c2noc3c2c1C(=O)c1ccccc1-3	41*	-4	78*	83*	-5	105*
O=C(Cc1coc(-c2ccc(F)cc2)n1)NC1CCCCC1	60*	-3	1	5	1	20
C=CCN1C(=O)/C(=N/n2cnnc2)c2ccccc21	9	-3	6	21	-8	/
CC(C)C(NC(=O)c1ccc(C(C)(C)C)cc1)C(=O)NCc1ccccn1 (stereo unspecified)	41*	-6	4	11	6	16
COc1cccc(/C=N/n2c(N)c(S(=O)(=O)c3cccs3)c3nc4ccccc4nc32)c1	-6	-4	1	7	5	/
COc1ccc(-c2csc3nc(-c4ccccc4OC)oc(=O)c23)cc1	1	-2	-13	21	20	/
COc1ccc2c3n(nc2c1)CCN=C3c1cc(Cl)c(N)c(Cl)c1	5	7	-14	5	35	/
CC1CCCCN1C(=O)CSc1nc2cc3c(cc2c(=O)n1Cc1ccc2c(c1)OCO2)OCO3 (stereo unspecified)	55*	-1	10	3	19	57*
COc1cccc(NC(=S)N/N=C2\CC3CCC2(C)C3(C)C)c1 (stereo unspecified)	41*	-7	40	55*	22	79*
COc1ccc(C(=O)Nc2nc(C)cc(C)n2)cc1[N+](=O)[O-]	-6	-4	-10	11	-1	/
CCOc1cc(/C=C2\SC(=S)N(Nc3ccccc3)C2=O)ccc1O	52*	-11	44*	62*	16	108*
COC(=O)[C@H](C)NC(=O)Nc1cccc(Br)c1	19	-1	-1	-1	8	/
